Rows were chosen to be rich in hits. Some 1.6% of all compounds tested hit in one or more screens of this group.
Scp-1 inhibitor – blocks human Scp-1 phosphatase activity; inhibition, % at 20 µM; AID 493091; Q9GZU7; Recombinant Scp1, phosphopeptide, malachite green phosphate absorbance; 0.88% of 340,000 active;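 active = inhibition above about 50% at 20 µM, limit read from the data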
Target sequence (Q9GZU7 76-261 limits assumed): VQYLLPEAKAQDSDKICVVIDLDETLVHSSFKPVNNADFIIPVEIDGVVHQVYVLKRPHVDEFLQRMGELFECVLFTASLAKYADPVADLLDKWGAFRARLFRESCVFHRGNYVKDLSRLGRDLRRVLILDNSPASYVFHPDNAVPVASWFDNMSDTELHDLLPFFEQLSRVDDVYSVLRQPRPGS
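Times: enzyme reaction 45 min at room temperature, colour 5 min, stabilisation 30 min. Material: SCP-1 catalytic fragment, aa 76-261. Medium: Acidic Tris acetate buffer with magnesium and detergent. Signal: colorimetric free-phosphate detection, absorbance 630 nm. Read-out basis: % inhibition of SCP-1 phosphate liberation. Reagent: Phosphorylated 17-residue peptide substrate.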
DNMT1 block – inhibitors of human DNMT1; AID 588458; DNMT1 molecular beacon, Hinp1I cleavage, fluorescence; inhibition (reported as % activation of signal), % at 10 µM; P26358; 0.83% of 360,000 active; in the data active = inhibition above about 50%
SUMO1 PPI mod – SUMO1-SIM interaction modulation. P63165. SUMO1 binding to a labelled peptide, TR-FRET, 1 h. inhibition, % at 20 µM. 0.33% of 360,000 active. AID 602429; in the data active = inhibition above about 37%
Target sequence (P63165 whole entry, looked up): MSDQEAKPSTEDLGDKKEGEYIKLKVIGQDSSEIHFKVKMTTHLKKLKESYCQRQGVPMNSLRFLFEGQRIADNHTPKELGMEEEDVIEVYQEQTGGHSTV
STEP inh – inhibitors of human striatal-enriched phosphatase STEP; P54829; inhibition, % at 20 µM; 0.25% of 360,000 active; recombinant STEP, OMFP fluorogenic substrate, fluorescence;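 active = inhibition at 20 µM, scaled per plate between control wells, above about 37%, limit read from the data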
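Test system: STEP tyrosine phosphatase / Reagent: OMFP at 25 µM / Doses: 20 µM, 1% DMSO / Read-out: percent inhibition scaled to no-enzyme and uninhibited-enzyme controls, plate-pattern corrected / Detection: FITC-channel fluorescence of OMFP product / Medium: Bis-Tris buffer pH 6.0, 2.5 mM DTT, 0.005% Tween 20 / Schedule: 20 min at room temperature, dark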
CFTR F508del cor – CFTR F508del correction in bronchial cells; CFBE cells, YFP halide quenching; stimulated with forskolin plus potentiator P3; % fluorescence drop versus neutral controls; activity (quench increase), % at 7.58 µM; 0.36% of 350,000 active; AID 720511;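 active = mean added fluorescence quench of at least 8% versus neutral control, with both replicates also reaching 8%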;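 also: cells transiently co-express mutant CFTR-F508del with the halide-sensitive YFP; corrector assay measuring rescue of mutant channel to the surface after 24 h compound exposure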
LMPTP block – LMPTP (human) inhibition | inhibition, % at 20 µM | AID 651560 | 0.22% of 360,000 active | recombinant LMPTP-A, OMFP fluorogenic substrate, fluorescence intensity;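 active = compounds that cut the enzyme signal by at least half of the control window in the single-dose screen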
Target sequence (P24666 whole entry, looked up): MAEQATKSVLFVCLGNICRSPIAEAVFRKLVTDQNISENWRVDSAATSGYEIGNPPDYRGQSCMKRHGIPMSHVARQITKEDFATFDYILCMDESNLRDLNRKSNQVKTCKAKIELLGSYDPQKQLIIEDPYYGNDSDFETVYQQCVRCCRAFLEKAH
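Test system: LMPTP-A phosphatase enzyme; input: 0.625 nM LMPTP-A final; reagent: OMFP substrate, 400 µM final; compound dosing: 20 µM single dose, 3% DMSO; incubation: 50 min dark incubation at room temperature; measured by: endpoint fluorescence intensity from OMFP dephosphorylation; measure: % inhibition relative to no-enzyme and uninhibited control wells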
Scp1 confirm – confirmation of human Scp-1 phosphatase inhibitors | 61% of 2,500 active | inhibition, % at 20 µM | recombinant SCP-1 catalytic domain, phosphate release, malachite green absorbance | shares compounds with Scp-1 inhibitor | AID 540281
Scp-1 MG ctr – colorimetric interference in Scp-1 counter-screen. shares compounds with Scp-1 inhibitor. Colorimetric interference counterscreen, malachite green absorbance 630 nm. apparent inhibition (interference), % at 20 µM. 2,500 tested, under 10 active. AID 540313;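 also: compounds added after enzyme reaction finished so only phosphate colour detection is probed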
Scp-1 Tm shift – Scp-1 (human) binding by thermal shift; shares compounds with Scp-1 inhibitor; Recombinant SCP1, Sypro Orange thermal shift Tm; thermal shift relative to vanadate control, % at 40 µM; 25% of 1,500 active;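 active = substances whose mean melting-temperature shift, as a percentage of the reference inhibitor's shift, reaches about 5.3%, limit read from the data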
Of the large screens only hits and unclear results are named; the others gave an inactive call (follow-up assays come after a bar, where shown).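 The calls were made as follows, unless noted: active = inhibition of at least 30% at 20 µM; inactive = the rest.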

Cc1cccc(C)c1NC(=O)NC1(C(=O)N2CCN3CCCC3C2)CCCCC1 (stereo unspecified)	Scp-1 inhibitor 70.3 | Scp1 confirm inactive | Scp-1 MG ctr inactive
CCN1C(=NCC2CC2)N[C@@H](c2cccc(C(F)(F)F)c2)C(C(=O)OC)=C1C	Scp-1 inhibitor 50.1 (no result: CFTR F508del cor) | Scp1 confirm inactive | Scp-1 MG ctr inactive
CC(OC(=O)c1ccccn1)C(=O)Nc1ccc2c(c1)OCCO2 (stereo unspecified)	none
COc1ccc2c3c([nH]c2c1)[C@H](CO)NCC31CN(Cc2cc(F)ccc2F)C1	none (no result: Scp-1 inhibitor, DNMT1 block, SUMO1 PPI mod, STEP inh, LMPTP block)
NC(=O)C1CCN(C(=O)CCc2nc3sc4c(c3c(=O)[nH]2)CCCC4)CC1	Scp-1 inhibitor 58.2 | Scp1 confirm 62.3 | Scp-1 MG ctr inactive | Scp-1 Tm shift inactive
C[C@@H]1CCCCO[C@@H](CN(C)C(=O)C2CCCCC2)[C@@H](C)CN([C@@H](C)CO)C(=O)c2cc(NC(=O)CCCN(C)C)ccc2O1	none (no result: Scp-1 inhibitor, DNMT1 block, SUMO1 PPI mod, STEP inh, LMPTP block)
Cc1csc2c(=O)sc(NC(=O)c3ccc(F)cc3)nc12	none
CC(=O)NC[C@@H]1[C@@H](c2ccc(C3=CCCCC3)cc2)[C@@H](CO)N1C(=O)C1CC1	none (no result: Scp-1 inhibitor, DNMT1 block, SUMO1 PPI mod, STEP inh, LMPTP block)
CC1=CC(C)C(C(=O)O)C(C(=O)O)C1 (stereo unspecified)	none
CCNC(=O)c1cc2c(c(-c3cccc(-c4ccncc4)c3)n1)[C@@H](CCO)N(S(=O)(=O)CC)C2	none (no result: Scp-1 inhibitor, DNMT1 block, SUMO1 PPI mod, STEP inh, LMPTP block)
CCn1c(C)c2c([n+]1CC)CC(C)(C)CC2=O	Scp-1 inhibitor 55.5 | Scp1 confirm 74.9 | Scp-1 MG ctr inactive | Scp-1 Tm shift inactive
CCCCN(C(=O)c1cnccn1)c1c(N)n(CCC)c(=O)[nH]c1=O	Scp-1 inhibitor 99.5 | Scp1 confirm inactive | Scp-1 MG ctr inactive
Cc1cc2c(SCC(=O)Nc3cccc(O)c3)ncnc2s1	Scp-1 inhibitor 70, DNMT1 block 70 | Scp1 confirm 59 | Scp-1 MG ctr inactive | Scp-1 Tm shift 13
CCCCN(C(=O)c1cccc(-n2cccc2)c1)c1c(N)n(CCCC)c(=O)[nH]c1=O	Scp-1 inhibitor 69.5 | Scp1 confirm inactive | Scp-1 MG ctr inactive
C[C@@H]1CN([C@@H](C)CO)C(=O)c2cc(NC(=O)CCN3CCOCC3)ccc2O[C@@H]1CN(C)Cc1ccc(Cl)c(Cl)c1	none (no result: Scp-1 inhibitor, DNMT1 block, SUMO1 PPI mod, STEP inh, LMPTP block)
CC[N+](C)(CC)CC(=O)OCC1C(C)C=C(C)CC1C (stereo unspecified)	Scp-1 inhibitor 55.5 | Scp1 confirm inactive | Scp-1 MG ctr inactive
CC1NC(=O)NC1CCCCCC(=O)Nc1ccc(F)cc1 (stereo unspecified)	none | Scp1 confirm inactive | Scp-1 MG ctr inactive
O=C(NCc1cccnc1)c1cccc(S(=O)(=O)N2CCOCC2)c1	Scp-1 inhibitor 63.6 (no result: CFTR F508del cor) | Scp1 confirm inactive | Scp-1 MG ctr inactive
COc1ccc(CNC(=O)c2cc3cc(OC)ccc3oc2=O)cc1	none
Cc1ccc(S(=O)(=O)N(C)C[C@@H]2Oc3ncc(-c4ccccc4)cc3C(=O)N([C@@H](C)CO)C[C@H]2C)cc1	none (no result: Scp-1 inhibitor, DNMT1 block, SUMO1 PPI mod, STEP inh, LMPTP block)
O=C(c1ccc(F)cc1)N1CC(=O)N2[C@@H](CO)[C@H](c3ccc(C#CC4CCCC4)cc3)[C@@H]2C1	none (no result: Scp-1 inhibitor, DNMT1 block, SUMO1 PPI mod, STEP inh, LMPTP block)
O=C(C[C@@H]1C=C[C@@H](NC(=O)C2CC2)[C@@H](CO)O1)NCC1CC1	none (no result: Scp-1 inhibitor, DNMT1 block, SUMO1 PPI mod, STEP inh, LMPTP block)
CCCCn1c2c(c(=N)c3c1CCC3)CCC2	Scp-1 inhibitor 93.8 (no result: CFTR F508del cor) | Scp1 confirm inactive | Scp-1 MG ctr inactive
COCCn1c(SCC(=O)Nc2ccc3c(c2)OCCO3)nc2ccccc2c1=O	none (no result: Scp-1 inhibitor)
C[C@@H]1CN([C@H](C)CO)C(=O)c2cc(NC(=O)Nc3cccc4ccccc34)ccc2O[C@@H]1CN(C)Cc1ccncc1	none (no result: Scp-1 inhibitor, DNMT1 block, SUMO1 PPI mod, STEP inh, LMPTP block)
CCCCN(C(=O)c1ccc(Cl)c(S(=O)(=O)N2CCOCC2)c1)c1c(N)n(CCC)c(=O)[nH]c1=O	Scp-1 inhibitor 58.1 | Scp1 confirm inactive | Scp-1 MG ctr inactive
C=CCN1C(=O)/C(=C\C(C)=C\c2ccccc2)SC1=S	none
C[C@@H]1CN([C@H](C)CO)C(=O)Cc2cc(NC(=O)CCCCCC(=O)Nc3ccccc3N)ccc2O[C@@H]1CN(C)S(=O)(=O)c1ccc(F)cc1	none (no result: Scp-1 inhibitor, DNMT1 block, SUMO1 PPI mod, STEP inh, LMPTP block)
O=C(Nc1ccc(Cl)cc1)N[C@H]1CC[C@@H](CCn2cc(-c3ccccc3F)nn2)O[C@@H]1CO	none (no result: Scp-1 inhibitor, DNMT1 block, SUMO1 PPI mod, STEP inh, LMPTP block)
COc1cccc(OCCOc2ccc(/C=C3/SC(=S)NC3=O)cc2)c1	Scp-1 inhibitor 56 | Scp1 confirm inactive | Scp-1 MG ctr inactive
Cc1ccc(NC2CCCN(C(=O)CCc3scnc3C)C2)cc1C (stereo unspecified)	Scp-1 inhibitor 55.0 | Scp1 confirm inactive | Scp-1 MG ctr inactive
COc1ccc(OC)c(NC(=O)CSc2sc3c(O)cc(=O)[nH]c3c2C#N)c1	Scp-1 inhibitor 70 | Scp1 confirm 55 | Scp-1 MG ctr inactive | Scp-1 Tm shift 11
